Measurements published in ChEMBL document CHEMBL4270544, “Design, synthesis and biological evaluation of a novel tubulin inhibitor 7a3 targeting the colchicine binding site” (Eur J Med Chem, 2018).
pIC50: −log10 of the molar value. Activity calls are given as the source filed them. The calls are words filed in the database; no cut-off is given here.

Assays:
[1] = Terminal half life in C57 mouse at 50 mg/kg, ip administered as single dose by LC-MS/MS analysis; assay type: ADME, organism-based; details: in vivo, read-out: beta t1/2 (converted)
How it was run: (§1)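 Male C57 mice, one intraperitoneal dose. Blood drawn from submaxillary vein at 0, 5, 15, 30 min and 1, 2, 4, 8, 12, 24 h. Plasma measured by LC/MS/MS in MRM mode with CA-4 as internal standard. Calibration by weighted linear regression over 0.01–500 ng/mL. Parameters obtained by non-compartmental analysis.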

[2] = test system: Mus musculus; test: Toxicity in Balb/c mouse xenografted with human SKOV3 cells assessed as pathological changes in spleen at 50 mg/kg, ip administered every two days for three times by hematoxylin and eosin staining based assay; assay type: organism-based; details: in vivo
How it was run: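 Six-week-old Balb/c nude mice received subcutaneous SK-OV-3 cells in the back. At ~200 mm3 tumour size they were randomized to vehicle or drug groups, six per group. Drug was given in 5% (v/v) DMSO/olive oil, intraperitoneally, every two days for three doses. Heart, liver, spleen, lung and kidney were collected and examined by H&E staining.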

[3] = test system: SK-OV-3; test: Antimigratory activity against human SKOV3 cells assessed as wound closure at 160 nM after 24 hrs by microscopy based scratch wound assay (reference value: 79.5 +/- 2.8%); assay type: functional
[4] = organism: Bos taurus; test: Inhibition of bovine MAP-rich tubulin polymerization at 2.5 uM measured every 1 min for 30 mins relative to control
How it was run: (§2)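 Purified tubulin polymerization followed at 37 °C by absorbance at 340 nm, read every 1 min for 30 min. Test concentrations 2.5, 10 and 40 µM. CA-4 at 10 µM served as positive control and DMSO (1%, v/v) as vehicle. Polymerization is expressed relative to the vehicle group.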

[5] = Cmax in C57 mouse at 50 mg/kg, ip administered as single dose by LC-MS/MS analysis; assay type: ADME, organism-based; set-up: dose 50 mg/kg, route intraperitoneal; details: in vivo; how it was run: as §1
[6] = test system: SK-OV-3; test: Induction of apoptosis in human SKOV3 cells assessed as live cells at 160 nM after 48 hrs by Annexin-V-FITC/propidium iodide staining based flow cytometry (reference value: 94.43%); assay type: functional
[7] = test system: SK-OV-3; test: Induction of apoptosis in human SKOV3 cells assessed as necrotic cells at 160 nM after 48 hrs by Annexin-V-FITC/propidium iodide staining based flow cytometry (reference value: 0.67%); assay type: functional
[8] = Elimination rate constant in C57 mouse at 50 mg/kg, ip administered as single dose by LC-MS/MS analysis; assay type: ADME, organism-based; details: in vivo; how it was run: as §1
[9] = organism: Bos taurus; test: Inhibition of bovine MAP-rich tubulin polymerization at 40 uM measured every 1 min for 30 mins relative to control; how it was run: as §2
[10] = test system: SK-OV-3; test: Cell cycle arrest in human SKOV3 cells assessed as accumulation at G0/G1 phase at 40 nM after 24 hrs by propidium iodide staining based flow cytometry (reference value: 67.79%); assay type: functional
How it was run: (§3)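 SK-OV-3 cells exposed to 40, 80 or 160 nM for 24 h, with untreated cells as control. Stained with PI and analysed by flow cytometry for phase distribution. Mean ± SEM of three independent experiments; t-test against control.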

[11] = test system: SK-OV-3; test: Cell cycle arrest in human SKOV3 cells assessed as accumulation at G2/M phase at 80 nM after 24 hrs by propidium iodide staining based flow cytometry (reference value: 24.99%); assay type: functional; how it was run: as §3
[12] = test system: Mus musculus; test: Area under the first moment curve (0 to infinity) in C57 mouse at 50 mg/kg, ip administered as single dose by LC-MS/MS analysis; assay type: ADME, organism-based; details: in vivo; how it was run: as §1
[13] = test system: SK-OV-3; test: Antitumor activity against human SKOV3 cells xenografted in Balb/c mouse assessed as reduction in tumor growth at 50 mg/kg, ip administered every two days for three times measured every 3 to 4 days relative to control; assay type: functional; set-up: scale not given: the % may be the effect or the level left
How it was run: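 Six-week-old Balb/c nude mice given subcutaneous SK-OV-3 cells in the back. Randomised into three groups at about 200 mm3 tumour size. Dosed 50 mg/kg intraperitoneally in 5% DMSO/olive oil every two days, three times; vehicle group as control. Tumour volume and body weight tracked; six animals per group, mean ± SEM, t-test.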

[14] = test system: SK-OV-3; test: Cell cycle arrest in human SKOV3 cells assessed as accumulation at G2/M phase at 40 nM after 24 hrs by propidium iodide staining based flow cytometry (reference value: 24.99%); assay type: functional; how it was run: as §3
[15] = test system: SK-OV-3; test: Inhibition of tubulin assembly in human SKOV3 cells assessed as abnormal mitotic spindle formation at 10 to 1000 nM after 24 hrs by DAPI staining based immunofluorescence microscopic method; assay type: functional, cell-based
How it was run: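 SK-OV-3 cells exposed to DMSO or 10, 100 or 1000 nM for 24 h. Fixed in methanol, stained with FITC anti-β-tubulin antibody, counterstained with DAPI, and imaged by confocal microscopy.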

[16] = test system: SK-OV-3; test: Antimigratory activity against human SKOV3 cells assessed as number of migrated cells at 100 nM after 24 hrs by crystal violet staining based transwell migration assay (reference value: 49.3 to 50.7); assay type: functional
[17] = test system: SK-OV-3; test: Cell cycle arrest in human SKOV3 cells assessed as accumulation at G0/G1 phase at 80 nM after 24 hrs by propidium iodide staining based flow cytometry (reference value: 67.79%); assay type: functional; how it was run: as §3
[18] = test system: Mus musculus; test: Toxicity in Balb/c mouse xenografted with human SKOV3 cells assessed as pathological changes in liver at 50 mg/kg, ip administered every two days for three times by hematoxylin and eosin staining based assay; assay type: organism-based; details: in vivo
How it was run: (§4)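 In SK-OV-3 xenografted Balb/c nude mice dosed 50 mg/kg intraperitoneally in 5% DMSO/olive oil every two days, three times, organs were collected and examined after H&E staining.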

[19] = test system: SK-OV-3; test: Induction of apoptosis in human SKOV3 cells assessed as late apoptotic cells at 160 nM after 48 hrs by Annexin-V-FITC/propidium iodide staining based flow cytometry (reference value: 3.93%); assay type: functional
[20] = test system: MDA-MB-231; test: Antiproliferative activity against human MDA-MB-231 cells after 72 hrs by CCK8 assay; assay type: functional, cell-based; details: MDA-MB-231, 72 h
How it was run: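 CCK-8 proliferation assay with CA-4 as positive control. IC50 is the concentration giving 50% inhibition of proliferation. Mean ± SEM from three independent experiments.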

[21] = test system: SK-OV-3; test: Cell cycle arrest in human SKOV3 cells assessed as accumulation at G0/G1 phase at 160 nM after 24 hrs by propidium iodide staining based flow cytometry (reference value: 67.79%); assay type: functional; how it was run: as §3
[22] = test system: SK-OV-3; test: Induction of apoptosis in human SKOV3 cells assessed as early apoptotic cells at 160 nM after 48 hrs by Annexin-V-FITC/propidium iodide staining based flow cytometry (reference value: 0.97%); assay type: functional
[23] = AUC (0 to 24 hrs) in C57 mouse at 50 mg/kg, ip administered as single dose by LC-MS/MS analysis; assay type: ADME, organism-based; set-up: dose 50 mg/kg, time < 24 hr, route intraperitoneal; details: in vivo; how it was run: as §1
[24] = test system: SK-OV-3; test: Cell cycle arrest in human SKOV3 cells assessed as accumulation at S phase at 80 nM after 24 hrs by propidium iodide staining based flow cytometry (reference value: 18.09%); assay type: functional; how it was run: as §3
[25] = test system: Mus musculus; test: Toxicity in Balb/c mouse xenografted with human SKOV3 cells assessed as pathological changes in lung at 50 mg/kg, ip administered every two days for three times by hematoxylin and eosin staining based assay; assay type: organism-based; details: in vivo; how it was run: as §4

CCOc1ccc(-c2cn(C)nc2-c2cc(OC)c(OC)c(OC)c2)cc1
half-life [1]: 1.67 h
Activity [2]: Non-Toxic
Activity [3]: 32.1%
inhibition [4]: 30.5%
Cmax [5]: 882 ng/mL
Activity [6]: 41.9%
Activity [7]: 1.28%
k el [8]: 0.000117 s⁻¹
inhibition [9]: 85.3%
Activity [10]: 54.42%
Activity [11]: 34.65%
AUMC [12]: 1785 hr.hr.ng/ml
Activity [13]: 62.8%
Activity [14]: 24.6%
inhibition [15]: Active
Activity [16]: 18.3
Activity [17]: 41.2%
Activity [18]: Non-Toxic
Activity [19]: 47.36%
pIC50 [20]: 7.51
Activity [21]: 8.05%
Activity [22]: 9.46%
AUC(0-t) at 24 h [23]: 1140 ng·h/mL
Activity [24]: 24.15%
Activity [25]: Non-Toxic
